The source of these data is PubChem BioAssay.

A short description of assay [1]: inhibitors of TNFa-induced NFkB p65 translocation, primary screen, imaging, HUVEC, MLSMR starter and 10KST1 sets (AID 438;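 active = inhibition above 20% together with a positive visual image hit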;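 also: compound added about 3h40 before a 20 min TNFalpha stimulation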;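 as to inhibition: signal is the nuclear over cytoplasmic p65 intensity ratio per well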). The conditions noted are these: HUVEC TNFa-induced p65 nuclear translocation; cell count: measured here: nuclei count (cytotoxicity indicator), at 2.08 µM; inhibition: at 2 µM, stronger effect = higher value, 0% TNFa-plus-vehicle, 100% no-TNFa wells.
Assay [2] is described as follows: endothelial E-selectin expression blockers – imaging, HUVEC, immunofluorescence, MLSMR starter and 10KST1 sets, primary screen (AID 487;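 active = visually confirmed hit in the image check and inhibition above 20%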;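 as to inhibition: signal is fraction of cell area covered by stained E-selectin grains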;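 as to nuclei count: 100% = median nuclei count of all wells on the same plate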). The following applies: HUVEC TNFalpha-induced E-selectin immunofluorescence imaging, at 2 µM; inhibition: stronger effect = higher value; nuclei count: measured here: cell number, toxicity.
Assay [3] is described as follows: Primary imaging screen for DUSP6 inhibitors that restore phospho-Erk in transfected HeLa cells, chemical complementation (AID 609;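 active = compounds giving at least 50% inhibition in the cell-based MKP-3 phosphatase rescue imaging test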;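 as to inhibition: phospho-Erk level distribution per well compared with pooled transfected vehicle control wells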). The following applies: HeLa MKP-3 transfected, phospho-Erk imaging KS statistic, at 10 µM, cells stimulated with TPA for 15 min.
The target of assay [4] is Dual specificity protein phosphatase 6 (Homo sapiens) (UniProt Q16828). The assay is described as above. The conditions noted are these: HeLa MKP-3 transfected, phospho-Erk imaging KS statistic; at 10 µM; stronger effect = higher value; cells stimulated with TPA for 15 min.
The target of assay [5] is Voltage-gated potassium channel subunit beta-2 (Rattus norvegicus) (UniProt P62483). Kind of assay: inhibitors of rat Kvbeta2 reductase activity – biochemical, NADPH fluorescence, primary screen (AID 622;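 active = fluorescence slope higher than the sample average by over 3 SD, cut at about -0.22 in these data, passing the limit was not always enough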;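 also: slope of raw intensity against log time taken from 70 to 1610 s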). The following applies: recombinant KvBeta, 4-cyanobenzaldehyde reduction, at 10 µM, stronger effect = higher value.
Assay [6] shares this target. The assay is described as follows: enhancers of rat Kvbeta2 NADPH turnover – biochemical, NADPH fluorescence, primary screen (AID 623;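 active = NADPH fluorescence slope more negative than the mean of all samples by about 3 SD, 99.7% confidence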;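 also: fluorescence intensity change per second fitted from 20 to 320 s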). The following applies: Recombinant KvBeta, NADPH fluorescence decrease slope, 10 min; at 10 µM; stronger effect = lower value.
Assay [7] concerns the target Alpha-2C adrenergic receptor (Homo sapiens) (UniProt P18825). The assay is described as follows: compounds altering alpha2C-coupled GIRK flux – cell-based, HEK293 alpha2C/GIRK1/2, thallium flux, primary screen (AID 624).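 Also: slope of fluorescence ratio to pre-addition baseline per second over 15 to 24 s.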 The conditions noted are these: thallium flux BTC fluorescence, at 10 µM, actives lie on both sides.
A short description of assay [8]: inhibitors of larval lipid processing in zebrafish, primary screen, whole organism, PED6 fluorescence, gall bladder and intestine (AID 686;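 active = a full or partial loss of lipid-probe fluorescence in the fish gall bladder, intestine or both, judged by eye; inactive = no fluorescence loss, or compound toxic to the fish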;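 also: larvae 5 to 7 days old with five fish per well; signal comes from phospholipase A2 cleavage of quenched PED6 carried via bile; overnight exposure to compound and PED6 before scoring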). The following applies: Zebrafish larvae PED6 lipid processing, fluorescence scoring; screened at 20 µM (by protocol). In outline:
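System: live zebrafish larvae aged 5-7 days, whole organism; measure: graded gall bladder and intestinal fluorescence inhibition per well; incubation: overnight exposure; reagent: ingested quenched lipid PED6 at 100 nM; signal: By-eye fluorescence microscopy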

The nature of assay [9]: loss of swimming-algae plug formation – whole organism, Chlamydomonas reinhardtii, WT vs cilia-less mutant, absorbance, 96-well, primary screen (AID 463189;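 active = inhibition at or above 50% relative to wild type and mutant plate controls; inactive = inhibition below 50%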;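 also: 0% = wild type cc124 cells in DMSO and 100% = ciliumless bld1 mutant cells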). The following applies: Chlamydomonas reinhardtii gravitaxis, OD600 absorbance, 2 days; at 10 µM; stronger effect = higher value.
Setting [10] is: measured here: cell density z-score.
[11] abbreviates: measured here: nuclear c-Myc green intensity z-score.
The mark [12] stands for this setting: measured here: nuclear pErk red intensity z-score, stronger effect = higher value.

Active and inactive are the calls of the source.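 The calls were made as follows, unless noted: active = fluorescence slope after compound addition differing from the mean of all screened samples at 99.7% confidence, in either direction; inactive = the rest.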

Sequence of Alpha-2C adrenergic receptor (Homo sapiens) (P18825 whole entry, looked up): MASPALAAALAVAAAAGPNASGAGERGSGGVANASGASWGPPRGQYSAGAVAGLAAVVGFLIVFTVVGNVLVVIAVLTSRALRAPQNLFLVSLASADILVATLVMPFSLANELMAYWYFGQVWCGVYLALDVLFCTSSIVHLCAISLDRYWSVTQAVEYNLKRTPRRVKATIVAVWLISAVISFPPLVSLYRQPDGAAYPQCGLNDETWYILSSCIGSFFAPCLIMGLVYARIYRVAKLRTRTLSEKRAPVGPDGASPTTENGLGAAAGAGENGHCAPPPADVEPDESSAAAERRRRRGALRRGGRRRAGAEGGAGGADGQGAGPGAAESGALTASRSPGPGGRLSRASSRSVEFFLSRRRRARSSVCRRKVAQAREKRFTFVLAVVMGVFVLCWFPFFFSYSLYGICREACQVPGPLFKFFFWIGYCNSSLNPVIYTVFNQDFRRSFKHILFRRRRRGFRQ
Sequence of Dual specificity protein phosphatase 6 (Homo sapiens) (Q16828 whole entry, looked up): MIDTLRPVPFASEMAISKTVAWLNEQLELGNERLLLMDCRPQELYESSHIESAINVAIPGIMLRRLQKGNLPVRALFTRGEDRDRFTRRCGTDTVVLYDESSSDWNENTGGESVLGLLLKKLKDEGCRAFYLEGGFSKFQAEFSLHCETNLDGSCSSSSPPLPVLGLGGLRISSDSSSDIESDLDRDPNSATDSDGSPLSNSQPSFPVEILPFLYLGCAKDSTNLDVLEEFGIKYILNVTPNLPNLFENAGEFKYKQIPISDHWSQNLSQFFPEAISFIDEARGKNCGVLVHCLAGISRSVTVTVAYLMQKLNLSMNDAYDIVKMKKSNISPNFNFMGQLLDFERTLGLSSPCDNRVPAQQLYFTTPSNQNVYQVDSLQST
Sequence of Voltage-gated potassium channel subunit beta-2 (Rattus norvegicus) (P62483 whole entry, looked up): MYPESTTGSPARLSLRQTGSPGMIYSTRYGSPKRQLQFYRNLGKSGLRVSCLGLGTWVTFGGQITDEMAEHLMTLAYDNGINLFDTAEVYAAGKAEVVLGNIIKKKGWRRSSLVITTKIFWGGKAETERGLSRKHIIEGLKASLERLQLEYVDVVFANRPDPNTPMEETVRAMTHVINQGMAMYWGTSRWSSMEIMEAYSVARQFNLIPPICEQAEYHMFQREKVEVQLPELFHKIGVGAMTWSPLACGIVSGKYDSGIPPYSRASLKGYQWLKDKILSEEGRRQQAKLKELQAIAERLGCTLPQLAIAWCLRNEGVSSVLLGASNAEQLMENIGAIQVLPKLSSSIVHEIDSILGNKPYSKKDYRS

For `CCOC(=O)c1nc(N)c(C(=O)OCC)[nH]1`, the cell count in assay [1] came out at 405. In addition, the inhibition (in general, the change of the read-out against control, counted positive when it falls) in assay [1] is 11.5% (inactive); in assay [2] it was -32.3% (inactive); in [4], 18.2% (inactive); in assay [9], -16% (inactive). The same compound showed a nuclei count in assay [2] of 94.7%. Also, the figures for the z-score in [3] (setting [10]), in assay [3] (setting [11]) and in assay [3] (setting [12]) were -0.517, 1.59 and -0.341, respectively. Also, the fluorescence slope in [5] is -0.47 (inactive). Further, the NADPH fluorescence slope in assay [6] is -7.9e-05 (inactive). The slope in [7] was 0.00468 (inactive). In addition, in assay [8], the result was inactive.
Take `COC(=O)c1[nH]c2cc(OC)ccc2c1NC(=O)CCN1CCCC(C)(C)C1`: the cell count in assay [1] worked out at 350. The inhibition was -5.3% (inactive) in assay [1], -2.2% (inactive) in assay [2], 7.42% (inactive) in assay [4] and -7.62% (inactive) in [9]. The nuclei count in assay [2] was 153%. Also, the z-score in assay [3] (setting [10]) is -0.606; in [3] (setting [11]), -0.827; in [3] (setting [12]) it was 0.954. The fluorescence slope in assay [5] was -0.44 (inactive). Further, in [6], the NADPH fluorescence slope was -0.00014 (inactive). The slope in assay [7] was 0.00716 (inactive). For the same compound, the outcome in assay [8] was inactive.
`Cc1ccc2[nH]c3c(NCCN4CCOCC4)ncnc3c2c1`: the cell count in [1] turned out to be 558. Further, the inhibition in [1] is -21.5% (inactive); in [2], -90.3% (inactive); in [4] it was -6.06% (inactive); in assay [9], 2.83% (inactive). The nuclei count in [2] came out at 160%. Moreover, the z-score in [3] (setting [10]) was -2.07; in [3] (setting [11]), -0.295; in [3] (setting [12]) it was -0.0856. Also, in [5], the fluorescence slope was -0.475 (inactive). The NADPH fluorescence slope in [6] was -5.9e-05 (inactive). In addition, in assay [7], the slope was 0.00484 (inactive). The result in assay [8] was inactive.
For `CCCc1[nH]nc2c1C(c1cccc(OC)c1)C(C#N)=C(N)O2` (stereo unspecified), the cell count in assay [1] was 653. Besides, the inhibition in [1] is -18% (inactive); in assay [2], 32.3% (inactive); in assay [4] it was 1.04% (inactive); in assay [9], 11.7% (inactive). This compound came in with a nuclei count in assay [2] of 178%. For the same compound, the z-score in assay [3] (setting [10]) was -0.436; in [3] (setting [11]), -0.724; in assay [3] (setting [12]) it was 0.801. The fluorescence slope in assay [5] is -0.401 (inactive). Besides, in assay [6], the NADPH fluorescence slope is -5.6e-05 (inactive). For the same compound, the slope in [7] is 0.00438 (inactive). In assay [8], the compound was called inactive.
`COc1cccc(-c2nnc3sc(-c4ccccc4)nn23)c1`: the cell count in assay [1] is 659. The inhibition in [1] is 1.9% (inactive); in assay [2], -40.1% (inactive); in assay [4], -15% (inactive); in [9], -5.58% (inactive). The compound further showed a nuclei count in assay [2] of 160%. For the same compound, the z-score in [3] (setting [10]) is -2.38; in [3] (setting [11]) it was 2.05; in [3] (setting [12]), 2. The fluorescence slope in assay [5] was -0.424 (inactive). Further, the NADPH fluorescence slope in assay [6] is -0.000144 (inactive). The slope in assay [7] was 0.00489 (inactive). Also, the call in assay [8] was inactive.
For `O=C(NCCN1CCOCC1)c1cc2n(n1)C(C(F)(F)F)CC(c1ccc(F)cc1)N2` (stereo unspecified), the cell count in [1] turned out to be 341. In addition, the inhibition in assay [1] is -2.3% (inactive); in assay [2], -22.1% (inactive); in assay [4] it was 7.48% (inactive); in assay [9] it was -15.3% (inactive). Further, the nuclei count in assay [2] was 104%. Also, the results for the z-score in assay [3] (setting [10]), in [3] (setting [11]) and in [3] (setting [12]) were -1.73, 1.46 and -0.339, respectively. For the same compound, the fluorescence slope in assay [5] was -0.529 (inactive). Besides, the NADPH fluorescence slope in [6] was -9.5e-05 (inactive). Further, the slope in assay [7] is 0.00574 (inactive). Moreover, the outcome in [8] was inactive.
`Cc1nc2n[nH]c(N)c2c2c1COC(C)(C)C2`: the cell count in assay [1] turned out to be 674. Also, the inhibition is -22.2% (inactive) in assay [1], -454% (inactive) in assay [2], 5.57% (inactive) in assay [4] and 3.25% (inactive) in [9]. Moreover, the nuclei count in assay [2] is 178%. Further, the figures for the z-score in assay [3] (setting [10]), in [3] (setting [11]) and in assay [3] (setting [12]) were 0.565, -1.79 and -0.0762, respectively. Moreover, the fluorescence slope in assay [5] was -0.516 (inactive). In addition, the NADPH fluorescence slope in [6] is -0.000106 (inactive). The slope in assay [7] was 0.00411 (inactive). Further, the call in assay [8] was inactive.
